Experimental data from different studies.
Compare with care: the assays were run in different laboratories.
CA12: Carbonic anhydrase 12 (CA12, Homo sapiens, UniProt O43570)
USP51: Ubiquitin carboxyl-terminal hydrolase 51 (USP51, Homo sapiens, UniProt Q70EK9)
Lyn: Tyrosine-protein kinase Lyn (Lyn, Mus musculus, UniProt P25911)
SLC6A3: Sodium-dependent dopamine transporter (SLC6A3, Homo sapiens, UniProt Q01959)
DRD3: D(3) dopamine receptor (DRD3, Homo sapiens, UniProt P35462)
PPARG: Peroxisome proliferator-activated receptor gamma (PPARG, Homo sapiens, UniProt P37231)

SMILES | target | observed | action | technique | cells | tested at | inhibition [%]
CCOC(=O)C1CSc2[nH]c(=O)sc2C1c1cn(-c2ccccc2)nc1-c1ccc(Cl)cc1 (stereo not shown) | CA12 | enzyme activity | inhibitor | absorbance |  | 0.1 µM | 46.4
O=C(CO)[C@@H](O)[C@H](O)[C@H](O)CO | USP51 | enzyme activity | inhibitor |  |  | 5 µM | 97
CNC(=O)c1cc(Oc2ccc(NC(=O)Nc3ccc(Cl)c(C(F)(F)F)c3)cc2)ccn1 | Lyn | enzyme activity | inhibitor |  |  | 10 µM | 95
c1ccc(CCCC2CCN(CCCn3nnnc3C(c3ccccc3)c3ccccc3)CC2)cc1 | SLC6A3 | transporter uptake | inhibitor |  | HEK293 | 1 µM | 30.4
COc1ccc(CCN2C(=O)CC(N3CCN(c4ccc(Cl)cc4)CC3)C2=O)cc1OC (stereo not shown) | DRD3 | enzyme activity | inhibitor |  |  | 10 µM | -14.6
Oc1cccc(Nc2nc(-c3ccc(F)cc3F)cs2)c1 | PPARG | cell-free assay |  |  |  | 10 µM | 86.5
CCOC(=O)C1CSc2[nH]c(=O)sc2C1c1cn(-c2ccccc2)nc1-c1ccc(Br)cc1 (stereo not shown) | CA12 | enzyme activity | inhibitor | absorbance |  | 100 µM | 92.1
Nc1[nH]cnc2ncnc1-2 | USP51 | enzyme activity | inhibitor |  |  | 5 µM | 33
CCN(c1cc(C#CCN2CCOCC2)cc(C(=O)NCc2c(C)cc(C)[nH]c2=O)c1C)[C@H]1CC[C@H](N(C)CCOC)CC1 | Protein arginine N-methyltransferase 1 (PRMT1, Homo sapiens, UniProt Q99873) | enzyme activity | inhibitor |  |  | 1 µM | 10
O=c1cc(-c2ccccc2)oc2cc(O)c(O)c(O)c12 | USP51 | enzyme activity | inhibitor |  |  | 5 µM | 95
NS(=O)(=O)c1ccc(CCNCc2cccc3ccccc23)cc1 | DRD3 | enzyme activity | inhibitor |  |  | 10 µM | 39.3
O=C(c1ccc(Cl)cc1)N(Cc1ccccc1)C1CCCCC1 | PPARG | cell-free assay |  |  |  | 10 µM | 14.6
CC(C)c1ccccc1OCCOCC(O)CN1CCN(c2cccc(C(F)(F)F)c2)CC1 (stereo not shown) | DRD3 | enzyme activity | inhibitor |  |  | 10 µM | 14.3
NC(=O)NC1NC(=O)NC1=O (stereo not shown) | USP51 | enzyme activity | inhibitor |  |  | 5 µM | 13
Fc1ccc(C(c2ccc(F)cc2)c2nnnn2CCCCN2CCC(CCCc3ccccc3)CC2)cc1 | SLC6A3 | transporter uptake | inhibitor |  | HEK293 | 1 µM | 53.4
COc1ccc([C@@H]2CC(=O)c3c(O)cc(O[C@@H]4O[C@H](CO[C@@H]5O[C@@H](C)[C@H](O)[C@@H](O)[C@H]5O)[C@@H](O)[C@H](O)[C@H]4O)cc3O2)cc1O | USP51 | enzyme activity | inhibitor |  |  | 5 µM | 30
CC(C)(COP(=O)(O)OP(=O)(O)OC[C@H]1O[C@@H](n2cnc3c(N)ncnc32)[C@H](O)[C@@H]1OP(=O)(O)O)[C@@H](O)C(=O)NCCC(=O)NCCS | Histone acetyltransferase KAT2A (KAT2A, Homo sapiens, UniProt Q92830) | enzyme activity | inhibitor | mobility shift |  | 10 µM | 29
CCOc1ccc(CNCC(O)c2ccccc2)cc1Br (stereo not shown) | DRD3 | enzyme activity | inhibitor |  |  | 10 µM | 11.4
N#CC1CSc2[nH]c(=O)sc2C1c1cn(-c2ccccc2)nc1-c1ccc(Br)cc1 (stereo not shown) | CA12 | enzyme activity | inhibitor | absorbance |  | 1 µM | 61.5
Clc1ccc(C(c2ccccc2)c2nnnn2CCCCN2CCN(CC=Cc3ccccc3)CC2)cc1 (stereo not shown) | SLC6A3 | transporter uptake | inhibitor |  | HEK293 | 1 µM | 82.2

SMILES | target | observed | action | technique | cells | tested at | inhibition [%]
CCOC(=O)C1CSc2[nH]c(=O)sc2C1c1cn(-c2ccccc2)nc1-c1ccc(C)cc1 (stereo not shown) | CA12 | enzyme activity | inhibitor | absorbance |  | 10 µM | 83.1
O=C(Nc1ccc(S(=O)(=O)N2CCC(Cl)CC2)cc1)c1ccc([N+](=O)[O-])o1 | Sodium- and chloride-dependent GABA transporter 1 (Slc6a1, Rattus norvegicus, UniProt P23978) | ligand displacement |  | radioligand |  | 10 µM | 17
Cc1ccc(Nc2nccc(N(C)c3ccc4c(C)n(C)nc4c3)n2)cc1S(N)(=O)=O | Lyn | enzyme activity | inhibitor |  |  | 0.3 µM | 66
O=C(c1ccccc1Cl)N1CCN(CCNc2cc(=O)oc3ccccc23)CC1 | DRD3 | enzyme activity | inhibitor |  |  | 10 µM | -5.2
CN(C)C1CCN(CC#Cc2nn(C3CCCC3)c3nc(NCc4ccccc4)ncc23)C1 (stereo not shown) | Calcium/calmodulin-dependent protein kinase type IV (CAMK4, Homo sapiens, UniProt Q16566) | enzyme activity | inhibitor | FRET |  | 10 µM | 23
O=c1c(-c2ccc(O)cc2)coc2cc(O[C@@H]3O[C@H](CO)[C@@H](O)[C@H](O)[C@H]3O)ccc12 | USP51 | enzyme activity | inhibitor |  |  | 5 µM | 39
CCOC(=O)C1CSc2[nH]c(=O)sc2C1c1cn(-c2ccccc2)nc1-c1ccccc1 (stereo not shown) | CA12 | enzyme activity | inhibitor | absorbance |  | 10 µM | 72.5
c1ccc(CCCC2CCN(CCCCn3nnnc3C(c3ccccc3)c3ccccc3)CC2)cc1 | SLC6A3 | transporter uptake | inhibitor |  | HEK293 | 1 µM | 63
O=C1CC(N2CCN(Cc3ccccc3)CC2)C(=O)N1c1ccc2c(c1)OCCO2 (stereo not shown) | DRD3 | enzyme activity | inhibitor |  |  | 10 µM | -26
CCN(CC)CCNC(=O)c1c(C)[nH]c(/C=C2\C(=O)Nc3ccc(F)cc32)c1C | Lyn | enzyme activity | inhibitor |  |  | 10 µM | 98
Clc1ccc(C(c2ccccc2)c2nnnn2CCCN2CCC(Cc3ccccc3)CC2)cc1 (stereo not shown) | SLC6A3 | transporter uptake | inhibitor |  | HEK293 | 1 µM | 93.8
Nc1cc[nH]c(=O)n1 | USP51 | enzyme activity | inhibitor |  |  | 5 µM | 27
c1ccc(CCC2CCN(CCCn3nnnc3C(c3ccccc3)c3ccccc3)CC2)cc1 | SLC6A3 | transporter uptake | inhibitor |  | HEK293 | 1 µM | 68.3
O=C(CN1CCN(c2ccc(F)cc2)CC1)Nc1cc(Cl)cc(Cl)c1 | DRD3 | enzyme activity | inhibitor |  |  | 10 µM | -6.1
O=C1NC(=S)C(=Cc2cn(-c3ccccc3)nc2-c2ccc(Br)cc2)S1 | CA12 | enzyme activity | inhibitor | absorbance |  | 1 µM | 32.3
Cc1ccc(C(C)C)c(OCC(O)CN2CCN(c3ccccc3F)CC2)c1 (stereo not shown) | DRD3 | enzyme activity | inhibitor |  |  | 10 µM | 20.4
Fc1ccc(C(c2ccc(F)cc2)c2nnnn2CCCCN2CCC(c3ccccc3)CC2)cc1 | SLC6A3 | transporter uptake | inhibitor |  | HEK293 | 1 µM | 94.6
O=c1ccc2cc3ccoc3cc2o1 | USP51 | enzyme activity | inhibitor |  |  | 5 µM | 0
Clc1ccc(C(c2ccccc2)c2nnnn2CCCCN2CCC(Cc3ccc(Cl)c(Cl)c3)CC2)cc1 (stereo not shown) | SLC6A3 | transporter uptake | inhibitor |  | HEK293 | 1 µM | 67.8
CCOC(=O)C1CSc2[nH]c(=O)sc2C1c1cn(-c2ccccc2)nc1-c1ccc(OC)cc1 (stereo not shown) | CA12 | enzyme activity | inhibitor | absorbance |  | 10 nM | 17.1
